Laboratory results: ChEMBL document CHEMBL1641497, “A potent and selective indole N-type calcium channel (Ca(v)2.2) blocker for the treatment of pain” (Bioorg Med Chem Lett, 2011)
Active and inactive are the calls of the source. The calls are words filed in the database; no cut-off is given here.

Key:
Rattus norvegicus [1] = test: Antinociceptive activity in rat assessed as reversal of complete Freund's adjuvant-induced pain at 10 mg/kg, po after 3 hrs; format: functional
Outline: (§1)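 Rat CFA-induced inflammatory pain model, oral dosing. Mechanical allodynia assessed by paw pressure and expressed as % reversal. Plasma and brain drug levels measured at 3 h post-dose.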

Rattus norvegicus [2] = test: Dose normalized AUC in rat at 1 mg/kg, iv and 3 mg/kg, po; format: ADME, organism-based; settings: in vivo
Outline: (§2)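 Rat PK with 1.0 mg/kg IV and 3.0 mg/kg PO doses, based on plasma analysis. Parameters: Cmax, dose-normalized AUC (μM h kg/mg), plasma clearance (mL/min/kg), Vdss (L/kg), T1/2 (h) and oral bioavailability (%).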

[3] = Plasma concentration in rat spinal nerve ligation model at 30 mg/kg, po after 1 hrs; format: ADME, organism-based; set-up: dose 30 mg/kg, route oral; settings: read-out: Activity
Outline: (§3)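 Rat spinal nerve ligation neuropathic pain model, oral dosing. Read-out is % reversal of mechanical allodynia. Plasma and brain drug levels measured at 1 h. An efficacious (EC50) plasma exposure was derived.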

Cytochrome P450 2C9 = Cytochrome P450 2C9 (Homo sapiens, UniProt P11712); test: Inhibition of CYP2C9; format: ADME
[4] = Plasma clearance in dog at 1 mg/kg, iv and 3 mg/kg, po; format: ADME, organism-based, Canis lupus familiaris
Outline: (§4)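 Dog PK with 1.0 mg/kg IV and 3.0 mg/kg PO doses, based on plasma analysis. Parameters: dose-normalized AUC (μM h kg/mg), plasma clearance (mL/min/kg), T1/2 (h) and oral bioavailability (%).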

Rattus norvegicus [5] = test: Antinociceptive activity in rat assessed as reversal of complete Freund's adjuvant-induced pain at 3 mg/kg, po after 1 hr; format: functional; outline: as §1
[6] = Cmax in rat at 1 mg/kg, iv and 3 mg/kg, po; format: ADME, organism-based; settings: in vivo; outline: as §2
Canis familiaris [7] = species: Canis familiaris; test: Cardiotoxicity in dog assessed as reduction in mean arterial pressure at >2 uM plasma concentration; format: toxicity, organism-based, Canis lupus familiaris
Outline: (§5)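 Barbiturate-anesthetized, ventilated dogs given rising IV doses of 1, 3 and 10 mg/kg. Mean arterial pressure and heart rate recorded against plasma drug concentration.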

[8] = Plasma concentration in rat at 30 mg/kg, po after 3 hrs; format: ADME, organism-based; set-up: dose 30 mg/kg, route oral; settings: read-out: Activity; outline: as §1
Rattus norvegicus [9] = species: Rattus norvegicus; test: Neurotoxicity in rat assessed as impairment of motor coordination at 1.4 uM brain concentration by rotarod test; format: toxicity, organism-based; settings: in vivo
Outline: (§6)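 Rat Rotarod motor coordination test after IV doses of 3 and 10 mg/kg. Plasma and brain drug concentrations determined alongside coordination impairment.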

Rattus norvegicus [10] = test: Antinociceptive activity in rat assessed as reversal of complete Freund's adjuvant-induced pain at 10 mg/kg, po after 8 hrs; format: functional; outline: as §1
[11] = Volume of distribution at steady state in rat at 1 mg/kg, iv and 3 mg/kg, po; format: ADME, organism-based; settings: in vivo, read-out: Vdss; outline: as §2
[12] = Half life in rat at 1 mg/kg, iv and 3 mg/kg, po; format: ADME, organism-based; settings: in vivo; outline: as §2
Rattus norvegicus [13] = species: Rattus norvegicus; test: Neurotoxicity in rat assessed as impairment of motor coordination at 1.9 uM plasma concentration by rotarod test; format: toxicity, organism-based; settings: in vivo; outline: as §6
Rattus norvegicus [14] = test: Antinociceptive activity in rat assessed as reversal of complete Freund's adjuvant-induced pain at 10 mg/kg, po after 1 hr; format: functional; outline: as §1
Cytochrome P450 2D6 = Cytochrome P450 2D6 (Homo sapiens, UniProt P10635); test: Inhibition of CYP2D6; format: ADME
Rattus norvegicus [15] = species: Rattus norvegicus; test: Antiallodynic activity in rat spinal nerve ligation model of neuropathic pain assessed as reversal of mechanical allodynia at 0.44 uM plasma concentration; format: functional, organism-based; outline: as §3
[16] = Drug level in rat brain at 30 mg/kg, po after 3 hrs; format: ADME, organism-based; set-up: dose 30 mg/kg, route oral; settings: read-out: Activity; outline: as §1
Canis familiaris [17] = species: Canis familiaris; test: Cardiotoxicity in dog assessed as reduction in heart rate at maximal plasma exposure; format: toxicity, organism-based, Canis lupus familiaris; set-up: scale not given: the % may be the effect or the level left; outline: as §5
Cytochrome P450 3A4 = Cytochrome P450 3A4 (Homo sapiens, UniProt P08684); test: Inhibition of CYP3A4; format: ADME
[18] = Drug level in spinal nerve ligation model rat brain at 30 mg/kg, po after 1 hrs; format: ADME, organism-based; set-up: dose 30 mg/kg, route oral; settings: read-out: Activity; outline: as §3
Canis familiaris [19] = test: Dose normalized AUC in dog at 1 mg/kg, iv and 3 mg/kg, po; format: ADME, organism-based, Canis lupus familiaris; settings: in vivo; outline: as §4
Plasma = test: Plasma concentration in rat at 3 mg/kg, iv; format: ADME, organism-based; set-up: dose 3 mg/kg, route intravenous; settings: in vivo, read-out: Drug uptake; outline: as §6
[20] = Plasma clearance in rat at 1 mg/kg, iv and 3 mg/kg, po; format: ADME, organism-based; outline: as §2
[21] = Oral bioavailability in rat at 3 mg/kg; format: ADME, organism-based; settings: in vivo; outline: as §2
Rattus norvegicus [22] = test: Antinociceptive activity in rat assessed as reversal of complete Freund's adjuvant-induced pain at 30 mg/kg, po after 3 hrs; format: functional; outline: as §1
Rattus norvegicus [23] = test: Antinociceptive activity in rat assessed as reversal of complete Freund's adjuvant-induced pain at 3 mg/kg, po after 8 hrs; format: functional; outline: as §1
[24] = Metabolic stability in human liver microsomes assessed as compound remaining after 60 mins; format: ADME, Microsome; settings: read-out: Stability
Outline: (§7)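 Compounds incubated with human or rat liver microsomes for 60 min. Read-out is the percent of parent compound remaining.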

Rattus norvegicus [25] = test: Antiallodynic activity in rat spinal nerve ligation model of neuropathic pain assessed as reversal of mechanical allodynia at 10 mg/kg, po after 1 hr; format: functional; outline: as §3
Rattus norvegicus [26] = test: Antinociceptive activity in rat assessed as reversal of complete Freund's adjuvant-induced pain at 3 mg/kg, po after 3 hrs; format: functional; outline: as §1
Rattus norvegicus [27] = species: Rattus norvegicus; test: Neurotoxicity in rat assessed as impairment of motor coordination at 8 uM plasma concentration by rotarod test; format: toxicity, organism-based; settings: in vivo; outline: as §6
Rattus norvegicus [28] = test: Antinociceptive activity in rat assessed as reversal of complete Freund's adjuvant-induced pain at 30 mg/kg, po after 8 hrs; format: functional; outline: as §1
Rattus norvegicus [29] = species: Rattus norvegicus; test: Neurotoxicity in rat assessed as impairment of motor coordination at 6 uM brain concentration by rotarod test; format: toxicity, organism-based; settings: in vivo; outline: as §6
Rattus norvegicus [30] = test: Antiallodynic activity in rat spinal nerve ligation model of neuropathic pain assessed as reversal of mechanical allodynia at 30 mg/kg, po after 3 hrs; format: functional; outline: as §3
[31] = target: T1, Nuclear receptor subfamily 1 group I member 2 (Homo sapiens, UniProt O75469); test: Activity at PXR by induction assay
T1 sequence (O75469 whole entry): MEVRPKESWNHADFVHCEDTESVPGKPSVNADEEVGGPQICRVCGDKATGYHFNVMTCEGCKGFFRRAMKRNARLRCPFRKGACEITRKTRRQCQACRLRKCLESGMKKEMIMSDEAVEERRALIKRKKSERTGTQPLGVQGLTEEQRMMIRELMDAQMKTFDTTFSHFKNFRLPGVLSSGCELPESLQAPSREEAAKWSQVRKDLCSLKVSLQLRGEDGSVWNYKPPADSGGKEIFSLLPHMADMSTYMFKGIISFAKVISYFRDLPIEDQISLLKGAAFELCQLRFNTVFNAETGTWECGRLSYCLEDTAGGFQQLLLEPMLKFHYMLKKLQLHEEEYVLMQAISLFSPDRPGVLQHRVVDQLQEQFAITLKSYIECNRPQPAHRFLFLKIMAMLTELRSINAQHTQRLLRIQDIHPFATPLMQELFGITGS

Rattus norvegicus [32] = test: Antiallodynic activity in rat spinal nerve ligation model of neuropathic pain assessed as reversal of mechanical allodynia at 10 mg/kg, po after 8 hrs; format: functional; outline: as §3
[33] = Half life in dog at 1 mg/kg, iv and 3 mg/kg, po; format: ADME, organism-based, Canis lupus familiaris; settings: in vivo; outline: as §4
Brain = test: Drug level in rat brain at 3 mg/kg, iv; format: ADME, organism-based; set-up: dose 3 mg/kg, route intravenous; settings: in vivo, read-out: Drug uptake; outline: as §6
Rattus norvegicus [34] = test: Antiallodynic activity in rat spinal nerve ligation model of neuropathic pain assessed as reversal of mechanical allodynia at 10 mg/kg, po after 3 hrs; format: functional; outline: as §3
[35] = target: Cav1.2 (voltage-dependent L-type calcium channel subunit alpha-1C) (Homo sapiens, UniProt Q13936); test: Blockade of Cav1.2 channel at 10 uM by fluorescent calcium-influx assay
Outline: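 Cav1.2 (L-type) channel block measured with a fluorescent calcium-influx FLIPR assay. Results are reported as % inhibition at 10 μM test concentration.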

Rattus norvegicus [36] = test: Antiallodynic activity in rat spinal nerve ligation model of neuropathic pain assessed as reversal of mechanical allodynia at 30 mg/kg, po after 1 hr; format: functional; outline: as §3
Rattus norvegicus [37] = test: Antinociceptive activity in rat assessed as reversal of complete Freund's adjuvant-induced pain at 30 mg/kg, po after 1 hr; format: functional; outline: as §1
[38] = Oral bioavailability in dog at 3 mg/kg; format: ADME, organism-based, Canis lupus familiaris; settings: in vivo
Rattus norvegicus [39] = test: Antiallodynic activity in rat spinal nerve ligation model of neuropathic pain assessed as reversal of mechanical allodynia at 30 mg/kg, po after 8 hrs; format: functional; outline: as §3
[40] = Metabolic stability in rat liver microsomes assessed as compound remaining after 60 mins; format: ADME, Microsome; settings: read-out: Stability; outline: as §7

Cav1.2 (voltage-dependent L-type calcium channel subunit alpha-1C), sequence (Q13936 whole entry): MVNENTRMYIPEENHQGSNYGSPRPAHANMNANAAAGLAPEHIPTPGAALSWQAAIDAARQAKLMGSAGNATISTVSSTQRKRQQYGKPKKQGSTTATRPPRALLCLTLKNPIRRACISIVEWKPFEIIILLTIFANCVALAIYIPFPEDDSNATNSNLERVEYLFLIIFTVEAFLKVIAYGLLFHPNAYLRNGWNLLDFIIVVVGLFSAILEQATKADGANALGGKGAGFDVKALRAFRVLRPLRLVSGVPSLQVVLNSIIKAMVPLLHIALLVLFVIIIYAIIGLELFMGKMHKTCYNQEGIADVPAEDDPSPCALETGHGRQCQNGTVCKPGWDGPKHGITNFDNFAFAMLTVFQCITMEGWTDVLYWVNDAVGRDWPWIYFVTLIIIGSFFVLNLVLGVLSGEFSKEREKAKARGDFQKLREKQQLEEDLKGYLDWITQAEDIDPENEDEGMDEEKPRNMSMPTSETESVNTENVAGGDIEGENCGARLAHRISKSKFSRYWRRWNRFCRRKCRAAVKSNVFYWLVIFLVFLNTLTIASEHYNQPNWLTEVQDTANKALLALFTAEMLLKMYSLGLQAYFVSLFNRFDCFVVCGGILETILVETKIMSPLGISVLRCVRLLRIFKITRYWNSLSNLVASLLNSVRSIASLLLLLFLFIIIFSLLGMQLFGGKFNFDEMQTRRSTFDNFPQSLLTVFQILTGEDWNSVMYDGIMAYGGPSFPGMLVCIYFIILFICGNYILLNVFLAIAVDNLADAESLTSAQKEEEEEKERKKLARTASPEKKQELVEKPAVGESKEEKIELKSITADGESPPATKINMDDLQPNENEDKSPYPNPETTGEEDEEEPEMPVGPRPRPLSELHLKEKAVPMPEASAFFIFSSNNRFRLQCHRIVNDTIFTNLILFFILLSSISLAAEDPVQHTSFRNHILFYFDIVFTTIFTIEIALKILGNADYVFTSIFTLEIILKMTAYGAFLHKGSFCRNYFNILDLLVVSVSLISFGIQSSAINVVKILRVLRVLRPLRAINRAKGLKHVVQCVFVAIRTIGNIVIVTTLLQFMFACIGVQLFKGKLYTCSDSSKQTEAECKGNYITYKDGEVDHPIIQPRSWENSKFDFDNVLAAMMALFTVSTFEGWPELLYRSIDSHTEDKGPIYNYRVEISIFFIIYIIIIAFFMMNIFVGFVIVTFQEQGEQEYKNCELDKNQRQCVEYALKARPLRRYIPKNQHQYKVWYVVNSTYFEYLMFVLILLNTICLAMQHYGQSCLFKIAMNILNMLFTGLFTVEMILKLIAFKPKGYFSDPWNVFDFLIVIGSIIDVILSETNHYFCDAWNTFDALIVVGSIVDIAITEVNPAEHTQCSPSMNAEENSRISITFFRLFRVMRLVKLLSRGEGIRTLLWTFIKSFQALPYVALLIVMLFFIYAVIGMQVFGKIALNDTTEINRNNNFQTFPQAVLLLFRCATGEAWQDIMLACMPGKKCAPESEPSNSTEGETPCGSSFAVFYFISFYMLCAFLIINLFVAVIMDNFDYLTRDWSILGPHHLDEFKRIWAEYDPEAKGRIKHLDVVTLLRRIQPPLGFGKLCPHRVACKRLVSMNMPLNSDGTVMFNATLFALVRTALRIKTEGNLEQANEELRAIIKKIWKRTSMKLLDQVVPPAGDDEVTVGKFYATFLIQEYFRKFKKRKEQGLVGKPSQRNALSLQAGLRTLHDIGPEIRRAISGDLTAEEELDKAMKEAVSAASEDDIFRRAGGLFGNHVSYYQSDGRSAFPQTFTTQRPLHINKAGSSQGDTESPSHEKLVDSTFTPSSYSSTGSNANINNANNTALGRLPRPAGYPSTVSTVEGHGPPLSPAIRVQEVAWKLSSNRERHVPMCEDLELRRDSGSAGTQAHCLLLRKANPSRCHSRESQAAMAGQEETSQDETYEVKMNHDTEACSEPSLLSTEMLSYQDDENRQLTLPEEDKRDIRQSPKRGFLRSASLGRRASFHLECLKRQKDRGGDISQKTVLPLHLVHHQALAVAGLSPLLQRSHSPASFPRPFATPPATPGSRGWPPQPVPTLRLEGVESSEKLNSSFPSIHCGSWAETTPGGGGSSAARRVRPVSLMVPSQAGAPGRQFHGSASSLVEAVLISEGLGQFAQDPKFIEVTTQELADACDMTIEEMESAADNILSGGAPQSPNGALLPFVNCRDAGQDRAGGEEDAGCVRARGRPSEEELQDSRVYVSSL
Cytochrome P450 2C9, sequence (P11712 whole entry): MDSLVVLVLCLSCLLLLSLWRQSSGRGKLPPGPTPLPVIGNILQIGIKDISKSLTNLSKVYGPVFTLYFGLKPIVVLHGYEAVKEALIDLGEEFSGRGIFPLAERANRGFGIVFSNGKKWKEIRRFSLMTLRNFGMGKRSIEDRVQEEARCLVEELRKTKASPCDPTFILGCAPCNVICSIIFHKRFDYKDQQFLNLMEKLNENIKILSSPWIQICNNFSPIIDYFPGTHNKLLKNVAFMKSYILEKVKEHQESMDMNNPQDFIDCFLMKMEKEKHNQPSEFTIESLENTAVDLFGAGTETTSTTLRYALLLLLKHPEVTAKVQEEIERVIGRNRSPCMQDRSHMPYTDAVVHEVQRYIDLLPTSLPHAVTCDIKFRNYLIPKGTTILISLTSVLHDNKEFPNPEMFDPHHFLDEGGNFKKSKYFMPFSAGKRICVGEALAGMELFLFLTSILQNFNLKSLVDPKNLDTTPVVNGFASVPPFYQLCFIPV
Cytochrome P450 3A4, sequence (P08684 whole entry): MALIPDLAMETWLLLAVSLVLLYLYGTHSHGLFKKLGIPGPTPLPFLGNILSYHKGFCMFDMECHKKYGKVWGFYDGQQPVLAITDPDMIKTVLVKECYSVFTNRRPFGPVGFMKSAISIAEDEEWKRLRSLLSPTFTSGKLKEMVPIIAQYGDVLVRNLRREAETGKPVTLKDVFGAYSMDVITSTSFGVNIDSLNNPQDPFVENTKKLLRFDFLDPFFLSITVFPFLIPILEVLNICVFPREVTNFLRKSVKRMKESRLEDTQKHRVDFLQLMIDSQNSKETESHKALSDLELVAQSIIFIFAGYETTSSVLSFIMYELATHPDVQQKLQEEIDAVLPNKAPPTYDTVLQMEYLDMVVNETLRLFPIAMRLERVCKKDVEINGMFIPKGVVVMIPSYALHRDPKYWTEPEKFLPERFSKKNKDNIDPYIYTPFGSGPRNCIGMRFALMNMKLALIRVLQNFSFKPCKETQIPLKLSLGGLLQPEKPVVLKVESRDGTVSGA
Cytochrome P450 2D6, sequence (P10635 whole entry): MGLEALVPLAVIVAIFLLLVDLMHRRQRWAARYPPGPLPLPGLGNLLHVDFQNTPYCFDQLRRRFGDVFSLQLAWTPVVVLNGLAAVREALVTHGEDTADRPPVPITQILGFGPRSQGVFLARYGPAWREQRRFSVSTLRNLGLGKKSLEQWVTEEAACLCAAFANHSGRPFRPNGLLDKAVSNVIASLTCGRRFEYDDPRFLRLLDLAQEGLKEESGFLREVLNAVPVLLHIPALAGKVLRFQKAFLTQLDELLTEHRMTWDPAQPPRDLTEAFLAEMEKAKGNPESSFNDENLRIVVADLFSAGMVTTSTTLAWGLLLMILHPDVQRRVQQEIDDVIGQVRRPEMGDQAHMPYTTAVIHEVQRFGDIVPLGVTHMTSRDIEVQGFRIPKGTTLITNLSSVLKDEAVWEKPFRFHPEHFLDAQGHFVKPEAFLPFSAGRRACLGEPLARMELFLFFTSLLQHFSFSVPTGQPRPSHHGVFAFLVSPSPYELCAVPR

AUC (Rattus norvegicus [2]): 0.34 µM·kg·h/mg
concentration at 1 h [3]: 410 nM
IC50 (Cytochrome P450 2C9): > 10 µM
clearance [4]: 5.6 mL/min/kg
Cmax [6]: 290 nM
concentration at 3 h [8]: 750 nM
Vd [11]: 5.1 L/kg
half-life [12]: 1.4 h
IC50 (Cytochrome P450 2D6): > 10 µM
concentration at 3 h [16]: 170 nM
IC50 (Cytochrome P450 3A4): > 10 µM
concentration at 1 h [18]: 260 nM
AUC (Canis familiaris [19]): 1.02 µM·kg·h/mg
concentration (Plasma): 1900 nM
clearance [20]: 64 mL/min/kg
bioavailability [21]: 68%
remaining at 1 h [24]: 20%
EC50 [31]: > 30 µM
half-life [33]: 4.6 h
concentration (Brain): 1400 nM
bioavailability [38]: 18%
remaining at 1 h [40]: 20%
Compound: CC(C)(C)NC(=O)Cn1c(-c2ccc(OC(F)(F)F)cc2)cc2cc(C(C)(C)C(=O)NC(C)(C)C)ccc21
Activity (Rattus norvegicus [1]): 52%
Activity (Rattus norvegicus [5]): 36%
Activity (Canis familiaris [7]): Toxic
Activity (Rattus norvegicus [9]): Non-toxic
Activity (Rattus norvegicus [10]): 22%
Activity (Rattus norvegicus [13]): Non-toxic
Activity (Rattus norvegicus [14]): 57%
Activity (Rattus norvegicus [15]): Active
Activity (Canis familiaris [17]): 32%
Activity (Rattus norvegicus [22]): 68%
Activity (Rattus norvegicus [23]): 17%
Activity (Rattus norvegicus [25]): 45%
Activity (Rattus norvegicus [26]): 37%
Activity (Rattus norvegicus [27]): Toxic
Activity (Rattus norvegicus [28]): 32%
Activity (Rattus norvegicus [29]): Toxic
Activity (Rattus norvegicus [30]): 50%
Activity (Rattus norvegicus [32]): 14%
Activity (Rattus norvegicus [34]): 47%
inhibition at 10 µM [35]: 85%
Activity (Rattus norvegicus [36]): 68%
Activity (Rattus norvegicus [37]): 66%
Activity (Rattus norvegicus [39]): 27%
